Results reported in PMC7771297 (Oncogene, 2017).

Key:
[1] = system: PAIII rat prostate adenocarcinoma cells; test: IP-MS of PTHrP1–17 in PAIII conditioned media with MMP inhibition; format: cell-based
[2] = system: SAOS-2 osteosarcoma cells; test: IP-MS of PTHrP1–17 in SAOS-2 conditioned media with exogenous MMP-3; format: cell-based, human; settings: SAOS-2+MMP-3 100 ng/ml; SAOS-2 alone = 0.004
[3] = system: PTH1R; settings: PTH1R overexpressing CHO-K1 cells; cited from earlier work
[4] = system: PTH1R; settings: PTH1R overexpressing CHO-K1 cells; cited from earlier work; remark: listed apart in the source
[5] = system: osteoblasts; test: Tumour necrosis factor-α-induced cell death of osteoblasts; format: cell-based
[6] = system: osteoprotegerin (OPG); test: OPG expression in whole bone marrow co-cultures; format: cell-based, mouse; settings: 10 nM for 48 h
[7] = system: MSCs; test: Migration of primary MSCs; format: cell-based, mouse; settings: 10 nM in serum free media, 6 h / 5-h (methods), n = 3/group
[8] = biological target: T1, PTH1R (Mus musculus, UniProt P41593); test: Calcium flux in PTH1R knockdown MC3T3 cells; format: cell-based; settings: shPTH1R versus shControl MC3T3, 10 nM
T1 sequence (P41593 27-591): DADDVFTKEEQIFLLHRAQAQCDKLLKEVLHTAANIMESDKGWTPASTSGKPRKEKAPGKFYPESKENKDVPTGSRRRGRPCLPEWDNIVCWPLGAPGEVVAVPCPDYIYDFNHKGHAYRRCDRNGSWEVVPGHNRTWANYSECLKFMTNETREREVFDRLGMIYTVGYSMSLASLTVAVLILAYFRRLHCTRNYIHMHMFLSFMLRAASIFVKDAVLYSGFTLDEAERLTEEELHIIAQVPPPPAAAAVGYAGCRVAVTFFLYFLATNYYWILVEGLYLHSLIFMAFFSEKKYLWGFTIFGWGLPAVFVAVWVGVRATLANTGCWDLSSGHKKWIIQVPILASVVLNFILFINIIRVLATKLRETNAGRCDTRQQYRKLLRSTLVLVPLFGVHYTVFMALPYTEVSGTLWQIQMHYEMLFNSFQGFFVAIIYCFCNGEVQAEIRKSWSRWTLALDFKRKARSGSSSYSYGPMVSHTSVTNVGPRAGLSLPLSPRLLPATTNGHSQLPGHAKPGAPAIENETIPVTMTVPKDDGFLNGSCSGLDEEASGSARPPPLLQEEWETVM
Summary of the method: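 Stable shPTH1R MC3T3 clones came from lentiviral transduction of three pooled PTH1R shRNAs; shControl clones carried a scrambled sequence. Cells (1 × 10^5) were loaded with Fluo-4 Direct. Time-lapse microscopy followed fluorescence after peptide addition. Increases (RFU) were measured in single cells, n = 20/group, from three fields per condition. A second shPTH1R clone was also tested.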

[9] = biological target: MMP-3 (Homo sapiens, UniProt P08254); test: MMP-3 processing of PTHrP; format: in vitro ADME; settings: MALDI-TOF
Summary of the method: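 Recombinant PTHrP1–86 (100 ng) was digested 1 h with active MMP-3 (100 ng) in 0.15 M NaCl, Tris pH 7.6 buffer. Products were resolved by SDS-PAGE with Coomassie staining and by immunoblot. N-terminal sequencing was done, and for MALDI-TOF peptides were C18-extracted and mixed with α-cyano-4-hydroxycinnamic acid matrix.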

[10] = biological target: T1, PTH1R; test: cAMP production in MC3T3 osteoblasts; format: cell-based; settings: MC3T3, 10 nM for 15 min, n = 5/group
Summary of the method: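 MC3T3 osteoblasts were plated at 2.5 × 10^4 cells/well and exposed to peptides for 15 min (range 1–100 tested), n = 5/group. cAMP was measured with the cAMP-Glo luminescent assay. The forskolin analogue NKH477 (15 min) served as positive control. Groups were compared by ANOVA with Tukey's test.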

[11] = system: ERK phosphorylation in MSCs; test: ERK phosphorylation in primary MSCs; format: cell-based, mouse; settings: 10 nM, 5 min, vs control or scrambled peptide
[12] = biological target: T1, PTH1R; test: Calcium flux in MC3T3 osteoblasts; format: cell-based; settings: MC3T3, 10 nM, fluorescence in individual cells, n = 20/group
Summary of the method: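 MC3T3 cells (1 × 10^5) were loaded with Fluo-4 Direct calcium reagent and imaged by time-lapse fluorescence microscopy before and after peptide addition (0 and 60 s frames shown). Fluorescence rise was quantified in individual cells, n = 20/group, from three fields of view per condition.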

[13] = system: calvariae of Rag2−/− neonates; test: Neonatal calvaria ex vivo assay; design: species or system mouse; settings: 10 nM, 14 days, n = 4/group
Summary of the method: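 Calvariae were isolated from 4-day-old Rag2−/− neonates and kept in organ culture. They were exposed to peptides for 14 days, n = 4/group.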

[14] = biological target: T1, PTH1R; test: ERK phosphorylation in PTH1R knockdown MC3T3 cells; format: cell-based; settings: shPTH1R MC3T3 versus control shRNA, 10 nM for 5 min
Summary of the method: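 PTH1R knockdown MC3T3 clones were made by lentiviral transduction of a pool of three shRNAs, with scrambled-sequence shControl clones; clone D was used. Cells got peptides for 5 min and were lysed in RIPA. Phospho-ERK immunoblots were blocked in 5% BSA, detected with HRP secondary and normalised to actin loading control. Triplicate experiments.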

[15] = system: MC3T3 cells; test: Migration of MC3T3 osteoblasts; format: cell-based, mouse; settings: MC3T3, 10 nM in serum free media, 6 h / 5-h (methods), n = 3/group
Summary of the method: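 Modified Boyden chamber assay: after 24-h serum starvation, 5 × 10^5 MC3T3 cells were seeded in the upper chamber (n = 3/group). Migration toward peptide in serum-free media ran at 37 °C, 5 h per methods (6 h in legend). Serum-free and 1% serum media were negative and positive controls. Cells were counted per ×20 field in five micrographs per condition.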

[16] = system: RANKL; test: RANKL expression in whole bone marrow co-cultures; format: cell-based, mouse; settings: 10 nM for 48 h
[17] = system: SCID-Beige mice; test: Murine model of ectopic bone formation; format: in vivo, mouse; settings: 40 μg/kg/day s.c., 21 days
Summary of the method: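 Gelfoam sponges loaded with 1 × 10^6 bone marrow MSCs from C57BL/6 mice were implanted s.c. into randomized 6-week-old male SCID-Beige mice, two implants per flank, n = 3/group. After 1-week recovery, peptides or vehicle were injected s.c. daily at 40 μg/kg/day for 21 days. Ossicles were excised for μCT and trichrome histology, with bone matrix quantified.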

[18] = system: CREB phosphorylation in MC3T3 osteoblasts; test: CREB phosphorylation in MC3T3 osteoblasts; format: cell-based, mouse; settings: MC3T3, 10 nM for 5 min in serum free media
Summary of the method: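 Immunoblot of MC3T3 osteoblasts exposed to peptides for 5 min in serum-free media. Controls were serum-free (S0), 10% serum (S10) and a scrambled peptide. Cells were lysed in RIPA buffer (pH 8) and protein was measured by BCA. Blots were blocked in 5% BSA for 1 h, probed with primary antibody then HRP-conjugated secondary, with actin as loading control. Run in triplicate.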

[19] = system: SCID-Beige mice; test: In vivo calvarial injection assay; design: species or system mouse; settings: 2 μg s.c. over the calvaria every 6 h for 3 days, n = 3/group
Summary of the method: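 Randomized 4–6-week-old female SCID-Beige mice (n = 3/group) received 2 μg peptide s.c. over the calvaria every 6 h for 3 days. Calvariae were harvested 10 h after the last injection, fixed and scanned by high-resolution μCT. They were then decalcified (14% EDTA, pH 7.4, 3 days) and paraffin-embedded, and 5 μm sections were stained with H&E, trichrome and TRAcP. Bone-lining multinucleated TRAcP-positive osteoclasts were counted per μm bone.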

[20] = system: ERK phosphorylation in MC3T3 osteoblasts; test: ERK phosphorylation in osteoblasts; format: cell-based, mouse; settings: 10 nM, 5 min, serum free media, vs control or scrambled peptide
[21] = bone marrow cultures, n = 3/group

Chain of MMP-3 (P08254 100-272 limits assumed): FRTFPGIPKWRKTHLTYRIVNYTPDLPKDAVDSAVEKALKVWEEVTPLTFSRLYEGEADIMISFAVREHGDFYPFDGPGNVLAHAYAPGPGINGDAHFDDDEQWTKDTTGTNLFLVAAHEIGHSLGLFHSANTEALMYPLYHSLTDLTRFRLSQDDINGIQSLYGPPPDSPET

With `CNC(=O)[C@H](Cc1c[nH]c2ccccc12)NC(=O)[C@@H](CC(=O)NO)CC(C)C` [GM6001] the “reduction of the amount of PTHrP1–17 in conditioned media” value ([1]; PAIII, GM6001 10 μM, serum free 24 h, IP-MS with SIS1–17) was 77% and the “ratio of endogenous PTHrP1–17 to PTHrP1–17 SIS (peak areas)” value ([1]; PaIII+GM6001 10 μM, PaIII alone = 0.13) was 0.03.

In the case of “MMP-3: recombinant MMP-3 (Millipore, #444217) added to SAOS-2 cells”, the “ratio of endogenous PTHrP1–17 to PTHrP1–17 SIS (peak areas)” value [2] is reported as 0.03.

For “PTHrP1–16: N-terminal PTHrP fragment of a recent study (ref 31) (AVSEHQLLHDKGKSIQ; UniProt P12272 37-52, looked up, fragment)”, the calcium flux [3] is listed as “no effect on calcium flux” and the cAMP production [4] is listed as “does not result in cAMP production”.

With “PTHrP1–36: mature 36 amino acid form of parathyroid hormone-related protein (ProImmune)” the “prevention of tumour necrosis factor-α-induced cell death” value [5] was “did not prevent”, the “OPG expression (real-time PCR)” value [6, 21] was “suppressing OPG” and the “OPG expression (RT-PCR)” value ([6]; primary bone marrow cultures) was “appeared to suppress the expression of osteoprotegerin (OPG)”. The migration [7] was “significantly increased migration”, the “calcium flux in PTH1R knockdown cells” value [8] was “significantly reduced” and the “further cleavage of PTHrP1–36 by MMP-3” value ([9]; 0.15 M NaCl, 50 mM Tris pH 7.6) was “further cleaved to distinct stable peptide products”. For the same molecule, the “time in which MMP-3 generated the main PTHrP products” value ([9]; kinetic analyses) was no more than 1 h, the cAMP production [10] was “induced cAMP” and the ERK phosphorylation [11] was “induced ERK phosphorylation within 5 min”. The calcium flux [12] was “triggered increases in calcium flux”, the “bone formation in calvaria ex vivo” value [13] was “no evidence of bone formation” and the “degradation of calvaria ex vivo” value [13] was “significant degradation of the calvaria”. The “ability to induce ERK phosphorylation in PTH1R knockdown cells” value [14] was “abrogated”, the migration [15] was “significantly increased migration” and the “RANKL expression (real-time PCR)” value [16, 21] was “significantly enhanced RANKL expression”. The “ratio of average RANKL:OPG transcripts” value ([16]; bone marrow cultures, real-time PCR) was 15.03, the “RANKL expression (RT-PCR)” value ([16]; primary bone marrow cultures) was “increased RANKL expression” and the “osteoid in trichrome stained ossicle sections” value ([17]; n = 3/group) was “a significant amount of osteoid”. The “trabecular bone volume of hind limbs” value ([17]; compared to control) was “significantly more bone”, the “bone formation in ectopic ossicles, μCT” value ([17]; intermittent, n = 3/group) was “revealed bone formation” and the CREB phosphorylation [18] was “only induced by PTHrP1–36”. The “bone resorption of calvaria” value [19] was “displayed areas of extensive bone resorption” and the ERK phosphorylation [20] was “induced ERK phosphorylation within 5 min”.
